Experimental data: ChEMBL document CHEMBL5712901, “DOT1L inhibition blocks multiple myeloma cell proliferation by suppressing IRF4-MYC signaling” (2019)
Calls of active or inactive are those of the source. The rule behind the calls is not given here.

How the values were obtained:
[1] = tested on: RPMI-8226; test: Induction of growth suppression in human RPMI-8226 cells assessed as reduction H3K79me3 at 1 uM for 3 days Western blot analysis; format: functional, cell-based; conditions: time 3.0 day
Summary of the method: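 RPMI-8226 cells treated with 1 μM DOT1L inhibitor or DMSO for 3 days. H3K79 methylation probed by Western blot with […].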

[2] = tested on: KMS-12-BM; test: Antiproliferative activity against human KMS-12-BM cells treated 3 days at 1 uM; format: functional, cell-based; conditions: time 3.0 day
Summary of the method: (§1)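 Cell lines in 6-well plates, 2 × 10^4 to 8 × 10^5 cells/well, exposed to DOT1L inhibitor at 0.25-1 μM or DMSO, with medium and drug refreshed every 3 days. Viability read with Cell Counting Kit-8 on a microplate reader. Values normalized to untreated cells; mean of 3 replications ± SEM.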

[3] = tested on: U-266; test: Antiproliferative activity against human U-266 cells treated 3 days at 1 uM; format: functional, cell-based; conditions: time 3.0 day; summary of the method: as §1
[4] = tested on: RPMI-8226; test: Induction of cell cycle arrest in human RPMI-8226 cells assessed as increase in accumulation of cells at G1 phase at 1 uM for 6 days; format: functional, cell-based; conditions: time 6.0 day
Summary of the method: (§2)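 Flow cytometric cell cycle analysis of RPMI-8226 and MM.1S cells treated with 1 μM DOT1L inhibitor or DMSO for 6 days. Sub-G1, G0-G1 and S phase populations scored. Summary is from 3 replications, mean ± SEM.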

[5] = tested on: RPMI-8226; test: Induction of cell cycle arrest in human RPMI-8226 cells assessed as increase in accumulation of cells at G0 phase at 1 uM for 6 days; format: functional, cell-based; conditions: time 6.0 day; summary of the method: as §2
[6] = tested on: MM1.S; test: Induction of cell cycle arrest in human MM1.S cells assessed as increase in accumulation of cells at G1 phase at 1 uM for 6 days; format: functional, cell-based; conditions: time 6.0 day; summary of the method: as §2
[7] = tested on: MM1.S; test: Induction of cell cycle arrest in human MM1.S cells assessed as increase in accumulation of cells at G0 phase at 1 uM for 6 days; format: functional, cell-based; conditions: time 6.0 day; summary of the method: as §2
[8] = tested on: RPMI-8226; test: Induction of apoptosis in human RPMI-8226 cells assessed as viable cells at 1 uM for 6 days by annexin-V based propidium iodide staining based flow cytometric analysis (reference value: 79.67%); format: functional; conditions: RPMI-8226, 144 h, time 6 day, read-out: Activity
[9] = tested on: RPMI-8226; test: Induction of apoptosis in human RPMI-8226 cells assessed as necrotic cells at 1 uM for 6 days by annexin-V based propidium iodide staining based flow cytometric analysis (reference value: 3.61%); format: functional; conditions: time 6 day
[10] = tested on: MM1.S; test: Induction of apoptosis in human MM1.S cells assessed as viable cells at 1 uM for 6 days by annexin-V based propidium iodide staining based flow cytometric analysis (reference value: 80.4%); format: functional; conditions: 144 h, time 6 day, read-out: Activity
[11] = tested on: MM1.S; test: Induction of apoptosis in human MM1.S cells assessed as early apoptotic cells at 1 uM for 6 days by annexin-V based propidium iodide staining based flow cytometric analysis (reference value: 14.6%); format: functional; conditions: time 6 day
[12] = tested on: MM1.S; test: Induction of apoptosis in human MM1.S cells assessed as late apoptotic cells at 1 uM for 6 days by annexin-V based propidium iodide staining based flow cytometric analysis (reference value: 4.85%); format: functional; conditions: time 6 day
[13] = tested on: MM1.S; test: Induction of apoptosis in human MM1.S cells assessed as necrotic cells at 1 uM for 6 days by annexin-V based propidium iodide staining based flow cytometric analysis (reference value: 0.16%); format: functional; conditions: time 6 day
[14] = tested on: RPMI-8226; test: Induction of apoptosis in human RPMI-8226 cells assessed as late apoptotic cells at 1 uM for 6 days by annexin-V based propidium iodide staining based flow cytometric analysis (reference value: 8.89%); format: functional; conditions: time 6 day
[15] = tested on: RPMI-8226; test: Induction of apoptosis in human RPMI-8226 cells assessed as necrotic cells at 1 uM for 6 days by annexin-V based propidium iodide staining based flow cytometric analysis (reference value: 3.92%); format: functional; conditions: time 6 day
[16] = tested on: MM1.S; test: Induction of apoptosis in human MM1.S cells assessed as viable cells at 1 uM for 6 days by annexin-V based propidium iodide staining based flow cytometric analysis (reference value: 77.4%); format: functional; conditions: 144 h, time 6 day, read-out: Activity
[17] = tested on: RPMI-8226; test: Induction of apoptosis in human RPMI-8226 cells assessed as viable cells at 1 uM for 3 days by annexin-V based propidium iodide staining based flow cytometric analysis (reference value: 91.2%); format: functional; conditions: RPMI-8226, 72 h, time 3 day, read-out: Activity
[18] = tested on: RPMI-8226; test: Induction of apoptosis in human RPMI-8226 cells assessed as late apoptotic cells at 1 uM for 3 days by annexin-V based propidium iodide staining based flow cytometric analysis (reference value: 2.43%); format: functional; conditions: time 3 day
[19] = tested on: RPMI-8226; test: Induction of apoptosis in human RPMI-8226 cells assessed as necrotic cells at 1 uM for 3 days by annexin-V based propidium iodide staining based flow cytometric analysis (reference value: 3.40%); format: functional; conditions: time 3 day
[20] = tested on: MM1.S; test: Induction of apoptosis in human MM1.S cells assessed as viable cells at 1 uM for 3 days by annexin-V based propidium iodide staining based flow cytometric analysis (reference value: 94.3%); format: functional; conditions: 72 h, time 3 day, read-out: Activity
[21] = tested on: RPMI-8226; test: Effect on human RPMI-8226 cells assessed as change in PRDM1 mRNA level at 1 uM for 3 days by ChIP-qPCR analysis; format: functional, cell-based; conditions: time 3.0 day
Summary of the method: (§3)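 ChIP-qPCR for H3K79me2 at IRF4-MYC signaling genes after 1 μM inhibitor or DMSO for 3 days. Signal normalized to input DNA. An intergenic region 28 kb upstream of KLF2 served as negative control. Mean of 3 replications ± SEM.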

[22] = tested on: MM1.S; test: Effect on human MM1.S cells assessed as change in Myc mRNA level at 1 uM for 3 days by ChIP-qPCR analysis; format: functional, cell-based; conditions: time 3.0 day; summary of the method: as §3
[23] = tested on: MM1.S; test: Upregulation of IFN in human MM1.S cells assessed as increase in IFITM1 gene at 1 uM for 6 days by qRT-PCR analysis; format: functional, cell-based; conditions: time 6.0 day
[24] = tested on: KMS-12-PE; test: Effect on human KMS-12-PE cells assessed as change in MYC mRNA level by qRT-PCR analysis; format: functional, cell-based
Summary of the method: (§4)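 Basal MYC and IRF4 mRNA in untreated cells measured by qRT-PCR. Normalized to ACTB; mean of 3 replications ± SEM.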

[25] = tested on: KMS-12-BM; test: Effect on human KMS-12-BM cells assessed as change in MYC mRNA level by qRT-PCR analysis; format: functional, cell-based; summary of the method: as §4
[26] = tested on: KMS-12-BM; test: Effect on human KMS-12-BM cells assessed as change in IRF4 mRNA level by qRT-PCR analysis; format: functional, cell-based; summary of the method: as §4
[27] = tested on: KMS-12-BM; test: Effect on human KMS-12-BM cells assessed as decrease in IRF4 mRNA level at 1 uM for 6 days by qRT-PCR analysis; format: functional, cell-based; conditions: time 6.0 day
Summary of the method: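 qRT-PCR of MYC and IRF4 after 1 μM DOT1L inhibitor for 6 days. Normalized to ACTB; mean of 3 replications ± SEM.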

[28] = tested on: U-266; test: Antiproliferative activity against human U-266 cells assessed as reduction in cell viability measured at 1 uM for 18 days; format: functional, cell-based; conditions: time 18.0 day
[29] = tested on: MM1.S; test: Upregulation of IFN in human MM1.S cells assessed as increase in IFIT1 gene at 1 uM for 6 days by qRT-PCR analysis; conditions: time 6.0 day
[30] = tested on: RPMI-8226; test: Upregulation of IFN in human RPMI-8226 cells assessed as increase in ISG15 gene at 1 uM for 6 days by qRT-PCR analysis; conditions: time 6.0 day

| Compound | Activity [1] | Activity [2] | Activity [3] | Activity [4] | Activity [5] | Activity [6] | Activity [7] | viability at 1 µM [8] [%] | Activity [9] [%] | viability at 1 µM [10] [%] | Activity [11] [%] | Activity [12] [%] | Activity [13] [%] | Activity [14] [%] | Activity [15] [%] | viability at 1 µM [16] [%] | viability at 1 µM [17] [%] | Activity [18] [%] | Activity [19] [%] | viability at 1 µM [20] [%] | also measured |
| --- | --- | --- | --- | --- | --- | --- | --- | --- | --- | --- | --- | --- | --- | --- | --- | --- | --- | --- | --- | --- | --- |
| CC(C)N(C[C@H]1O[C@@H](n2cnc3c(N)ncnc32)[C@H](O)[C@@H]1O)[C@H]1C[C@@H](CCc2nc3cc(C(C)(C)C)ccc3[nH]2)C1 [PINOMETOSTAT] | Active | Active | inactive | Active | Active | Active | Active | 50.2 | 9.09 | 67.5 | 21.1 | 11.4 | 0.05 | 17.5 | 3.98 | 52.8 | 76.6 | 9.83 | 6.18 | 96.7 | Activity [21]: Active; Activity [22]: Active; Activity [23]: Active; Activity [24]: Active; Activity [25]: Active; Activity [26]: Active; Activity [27]: Active; Activity [28]: Active; Activity [29]: Active; Activity [30]: Active |
| CC(C)N(CCCNC(=O)Nc1ccc(C(C)(C)C)cc1)C[C@H]1O[C@@H](n2cc(Br)c3c(N)ncnc32)[C@H](O)[C@@H]1O | Active | Active | inactive | Active | Active | Active | Active | 66.9 | 8.1 | 67.9 | 20.2 | 11.7 | 0.21 | 20.2 | 4.83 | 42.4 | 77.8 | 8.85 | 6.32 | 92.3 | Activity [21]: Active; Activity [22]: Active; Activity [23]: Active; Activity [24]: Active; Activity [25]: Active; Activity [26]: Active; Activity [27]: Active; Activity [28]: Active; Activity [29]: Active; Activity [30]: Active |
